Drawing on ChEMBL document CHEMBL4118021, “Studies of TAK1-centered polypharmacology with novel covalent TAK1 inhibitors” (Bioorg Med Chem, 2017), this text covers inhibition, Activity and IC50 for three molecules.

Activity calls are given as the source filed them. The calls are words filed in the database; no cut-off is given here.

Test [1] concerns the target Serine/threonine-protein kinase ATR (Homo sapiens) (UniProt Q13535). In words: Inhibition of ATR in human SKCO1 cells at 1 uM after 4 hrs using biotin labeled FYIMMCKPK probe by mass-spectrometric analysis relative to control. Format: cell-based.
Test [2] concerns the target Tyrosine-protein kinase Yes (Homo sapiens) (UniProt P07947). In words: Inhibition of YES in human SKCO1 cells at 1 uM after 4 hrs using biotin labeled QGAKFPIKWTAPEAALYGR probe by mass-spectrometric analysis relative to control. Format: cell-based.
In test [3] the target is Inhibitor of nuclear factor kappa-B kinase subunit alpha (Homo sapiens) (UniProt O15111). In words: Inhibition of IKKa in human SKCO1 cells at 1 uM after 4 hrs using biotin labeled DLKPENIVLQDVGGK probe by mass-spectrometric analysis relative to control. Format: cell-based.
For test [4], the target named is Mitogen-activated protein kinase 8 (Homo sapiens) (UniProt P45983). In words: Inhibition of JNK1 in human SKCO1 cells at 1 uM after 4 hrs using biotin labeled DLKPSNIVVK probe by mass-spectrometric analysis relative to control. Format: cell-based.
Test [5] concerns the target Mitogen-activated protein kinase 9 (Homo sapiens) (UniProt P45984). Description: Inhibition of JNK2 in human SKCO1 cells at 1 uM after 4 hrs using biotin labeled DLKPSNIVVK probe by mass-spectrometric analysis relative to control. The format is cell-based.
Test [6] concerns the target T1, Dual specificity mitogen-activated protein kinase kinase 4 (Homo sapiens) (UniProt P45985).
T1 sequence (whole entry): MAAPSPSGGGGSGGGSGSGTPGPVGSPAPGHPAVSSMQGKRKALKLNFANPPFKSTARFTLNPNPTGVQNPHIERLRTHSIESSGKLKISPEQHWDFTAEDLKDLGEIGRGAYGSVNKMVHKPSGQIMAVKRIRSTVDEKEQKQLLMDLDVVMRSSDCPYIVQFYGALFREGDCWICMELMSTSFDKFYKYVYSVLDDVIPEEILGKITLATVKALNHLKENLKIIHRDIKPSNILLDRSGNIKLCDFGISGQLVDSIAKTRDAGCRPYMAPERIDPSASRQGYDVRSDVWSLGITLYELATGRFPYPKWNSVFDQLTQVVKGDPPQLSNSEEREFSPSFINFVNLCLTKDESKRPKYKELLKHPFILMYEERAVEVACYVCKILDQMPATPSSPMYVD
Description: Inhibition of MAP2K4 in human SKCO1 cells at 1 uM after 4 hrs using biotin labeled DIKPSNILLDR probe by mass-spectrometric analysis relative to control. Format: cell-based.

Test [7] addresses Ribosomal protein S6 kinase (Homo sapiens) (UniProt P51812+Q9UBS0+O75676+Q15349+O75582+P23443+Q9UK32+Q15418). In words: Inhibition of p70S6K in human SKCO1 cells at 1 uM after 4 hrs using biotin labeled DLKPENIMLNHQGHVK probe by mass-spectrometric analysis relative to control. The format is cell-based. In short, it runs like this: (§1)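 Live SK-CO-1 cells exposed to compound at 1 μM or DMSO for 4 h (KiNativ). Lysates then labeled with lysine-reactive ATP/ADP-biotin probe, and probe-labeled kinase peptides quantified by mass spectrometry. Percent inhibition of probe-dependent recovery calculated relative to DMSO-treated cells.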

Test [8] has as its target Phosphatidylinositol 5-phosphate 4-kinase type-2 alpha (Homo sapiens) (UniProt P48426). In words: Inhibition of PIP4K2A in human SKCO1 cells at 1 uM after 4 hrs using biotin labeled AKELPTLKDNDFINEGQK probe by mass-spectrometric analysis relative to control. Format: cell-based.
The target of test [9] is Serine/threonine-protein kinase Sgk3 (Homo sapiens) (UniProt Q96BR1). Description: Inhibition of SGK3 in human SKCO1 cells at 1 uM after 4 hrs using biotin labeled FYAVKVLQK probe by mass-spectrometric analysis relative to control. Format: cell-based.
Sequence of Serine/threonine-protein kinase Sgk3 (Homo sapiens) (Q96BR1 whole entry): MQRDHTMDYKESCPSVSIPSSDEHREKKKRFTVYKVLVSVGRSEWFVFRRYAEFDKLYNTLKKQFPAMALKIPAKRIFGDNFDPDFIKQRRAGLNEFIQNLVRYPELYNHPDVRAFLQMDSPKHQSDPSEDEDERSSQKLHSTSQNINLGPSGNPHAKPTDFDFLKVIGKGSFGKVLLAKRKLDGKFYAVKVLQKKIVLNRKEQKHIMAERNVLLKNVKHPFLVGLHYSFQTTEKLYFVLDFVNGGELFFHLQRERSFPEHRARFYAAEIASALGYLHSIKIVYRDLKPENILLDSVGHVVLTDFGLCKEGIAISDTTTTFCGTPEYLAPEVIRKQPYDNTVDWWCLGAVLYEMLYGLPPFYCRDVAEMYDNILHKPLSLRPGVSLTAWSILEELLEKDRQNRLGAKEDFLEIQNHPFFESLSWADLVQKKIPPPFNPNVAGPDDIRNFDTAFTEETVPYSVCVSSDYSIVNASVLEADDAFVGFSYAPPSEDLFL
Test [10] has as its target SRSF protein kinase 1 (Homo sapiens) (UniProt Q96SB4). Description: Inhibition of SRPK1 in human SKCO1 cells at 1 uM after 4 hrs using biotin labeled IIHTDIKPENILLSVNEQYIR probe by mass-spectrometric analysis relative to control. Format: cell-based. An outline of the steps: as §1
A further test has as its system MOLM-14. In words: Antiproliferative activity against human MOLM14 cells harboring FLT3-ITD mutant at […] to […] nM after 72 hrs by CellTiter-Glo assay. Format: functional, cell-based. For orientation: Cellular ATP, detected with luciferase, serves as a proxy for viable cell number.
The subject of another test is NALM-6. In words: Antiproliferative activity against human NALM6 cells harboring NARS A146T mutant at […] to […] nM after 72 hrs by CellTiter-Glo assay. The format is functional, cell-based.
For a further test, the system named is HEL. Description: Antiproliferative activity against human HEL cells at […] to […] nM after 72 hrs by CellTiter-Glo assay. Format: functional, cell-based.
Test [11] addresses T2, Mitogen-activated protein kinase kinase kinase 7 (Homo sapiens) (UniProt O43318).
T2 sequence (whole entry): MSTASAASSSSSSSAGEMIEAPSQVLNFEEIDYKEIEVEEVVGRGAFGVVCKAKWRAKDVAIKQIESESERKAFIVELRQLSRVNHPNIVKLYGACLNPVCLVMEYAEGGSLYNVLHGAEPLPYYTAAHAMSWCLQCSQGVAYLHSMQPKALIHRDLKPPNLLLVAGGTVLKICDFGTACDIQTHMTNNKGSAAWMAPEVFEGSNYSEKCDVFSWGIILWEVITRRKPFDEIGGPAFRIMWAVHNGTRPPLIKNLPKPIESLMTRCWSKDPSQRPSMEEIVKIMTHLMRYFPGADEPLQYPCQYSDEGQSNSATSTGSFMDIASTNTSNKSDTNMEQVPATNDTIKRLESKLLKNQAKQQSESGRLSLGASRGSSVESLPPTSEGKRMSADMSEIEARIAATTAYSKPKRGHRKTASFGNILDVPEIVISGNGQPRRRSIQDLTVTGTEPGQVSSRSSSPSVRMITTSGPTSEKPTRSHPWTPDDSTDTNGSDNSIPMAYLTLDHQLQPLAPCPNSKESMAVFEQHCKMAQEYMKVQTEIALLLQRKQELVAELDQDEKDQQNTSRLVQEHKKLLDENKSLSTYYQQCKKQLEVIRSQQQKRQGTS
To be noted: 0.6 uM.

The target of test [12] is Eukaryotic elongation factor 2 kinase (Homo sapiens) (UniProt O00418). Description: Inhibition of eEF2K in human SKCO1 cells at 1 uM after 4 hrs using biotin labeled YIKYNSNSGFVR probe by mass-spectrometric analysis relative to control. The format is cell-based.
Test [13] addresses Tyrosine-protein kinase Fyn (Homo sapiens) (UniProt P06241). Description: Inhibition of FYN in human SKCO1 cells at 1 uM after 4 hrs using biotin labeled QGAKFPIKWTAPEAALYGR probe by mass-spectrometric analysis relative to control. The format is cell-based.
The target in test [14] is Serine/threonine-protein kinase Nek6 (Homo sapiens) (UniProt Q9HC98). Description: Inhibition of NEK6 in human SKCO1 cells at 1 uM after 4 hrs using biotin labeled DIKPANVFITATGVVK probe by mass-spectrometric analysis relative to control. Format: cell-based.
Sequence of Serine/threonine-protein kinase Nek6 (Homo sapiens) (Q9HC98 whole entry): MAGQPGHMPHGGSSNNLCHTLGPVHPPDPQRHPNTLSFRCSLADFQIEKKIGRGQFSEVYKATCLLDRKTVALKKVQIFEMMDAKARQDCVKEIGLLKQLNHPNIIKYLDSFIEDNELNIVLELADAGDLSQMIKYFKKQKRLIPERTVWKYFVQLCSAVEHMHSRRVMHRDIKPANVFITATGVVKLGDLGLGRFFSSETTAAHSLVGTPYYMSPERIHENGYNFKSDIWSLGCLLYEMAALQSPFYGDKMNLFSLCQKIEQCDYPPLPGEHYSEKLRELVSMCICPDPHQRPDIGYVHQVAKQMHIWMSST
In a further test the test system is SK-CO-1. In words: Antiproliferative activity against human SKCO1 cells harboring KRAS G12V mutant after 72 hrs by CellTiter-Glo assay. Format: functional, cell-based. To be noted: SK-CO-1, 72 h.
Another test relates to PANC-1. In words: Antiproliferative activity against human PANC1 cells harboring KRAS G12D mutant after 72 hrs by CellTiter-Glo assay. The format is functional, cell-based. The conditions noted are these: PANC-1, 72 h.

Sequence of Tyrosine-protein kinase Yes (Homo sapiens) (P07947 2-543 limits assumed): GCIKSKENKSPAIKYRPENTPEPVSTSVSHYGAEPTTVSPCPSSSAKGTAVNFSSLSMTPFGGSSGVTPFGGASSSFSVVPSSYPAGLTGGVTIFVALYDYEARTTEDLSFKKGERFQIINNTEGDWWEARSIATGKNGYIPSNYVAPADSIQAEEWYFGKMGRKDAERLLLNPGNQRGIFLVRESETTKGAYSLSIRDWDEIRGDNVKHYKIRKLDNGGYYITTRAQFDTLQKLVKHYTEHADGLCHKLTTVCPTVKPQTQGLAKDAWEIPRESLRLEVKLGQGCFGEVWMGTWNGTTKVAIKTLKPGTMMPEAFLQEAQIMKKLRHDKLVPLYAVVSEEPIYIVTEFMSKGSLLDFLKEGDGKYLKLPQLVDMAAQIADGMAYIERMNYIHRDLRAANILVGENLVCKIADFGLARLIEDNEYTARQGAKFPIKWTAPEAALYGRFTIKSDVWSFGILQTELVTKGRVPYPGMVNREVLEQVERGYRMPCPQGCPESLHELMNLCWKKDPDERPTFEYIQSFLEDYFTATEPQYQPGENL
Sequence of Serine/threonine-protein kinase ATR (Homo sapiens) (Q13535 whole entry, looked up): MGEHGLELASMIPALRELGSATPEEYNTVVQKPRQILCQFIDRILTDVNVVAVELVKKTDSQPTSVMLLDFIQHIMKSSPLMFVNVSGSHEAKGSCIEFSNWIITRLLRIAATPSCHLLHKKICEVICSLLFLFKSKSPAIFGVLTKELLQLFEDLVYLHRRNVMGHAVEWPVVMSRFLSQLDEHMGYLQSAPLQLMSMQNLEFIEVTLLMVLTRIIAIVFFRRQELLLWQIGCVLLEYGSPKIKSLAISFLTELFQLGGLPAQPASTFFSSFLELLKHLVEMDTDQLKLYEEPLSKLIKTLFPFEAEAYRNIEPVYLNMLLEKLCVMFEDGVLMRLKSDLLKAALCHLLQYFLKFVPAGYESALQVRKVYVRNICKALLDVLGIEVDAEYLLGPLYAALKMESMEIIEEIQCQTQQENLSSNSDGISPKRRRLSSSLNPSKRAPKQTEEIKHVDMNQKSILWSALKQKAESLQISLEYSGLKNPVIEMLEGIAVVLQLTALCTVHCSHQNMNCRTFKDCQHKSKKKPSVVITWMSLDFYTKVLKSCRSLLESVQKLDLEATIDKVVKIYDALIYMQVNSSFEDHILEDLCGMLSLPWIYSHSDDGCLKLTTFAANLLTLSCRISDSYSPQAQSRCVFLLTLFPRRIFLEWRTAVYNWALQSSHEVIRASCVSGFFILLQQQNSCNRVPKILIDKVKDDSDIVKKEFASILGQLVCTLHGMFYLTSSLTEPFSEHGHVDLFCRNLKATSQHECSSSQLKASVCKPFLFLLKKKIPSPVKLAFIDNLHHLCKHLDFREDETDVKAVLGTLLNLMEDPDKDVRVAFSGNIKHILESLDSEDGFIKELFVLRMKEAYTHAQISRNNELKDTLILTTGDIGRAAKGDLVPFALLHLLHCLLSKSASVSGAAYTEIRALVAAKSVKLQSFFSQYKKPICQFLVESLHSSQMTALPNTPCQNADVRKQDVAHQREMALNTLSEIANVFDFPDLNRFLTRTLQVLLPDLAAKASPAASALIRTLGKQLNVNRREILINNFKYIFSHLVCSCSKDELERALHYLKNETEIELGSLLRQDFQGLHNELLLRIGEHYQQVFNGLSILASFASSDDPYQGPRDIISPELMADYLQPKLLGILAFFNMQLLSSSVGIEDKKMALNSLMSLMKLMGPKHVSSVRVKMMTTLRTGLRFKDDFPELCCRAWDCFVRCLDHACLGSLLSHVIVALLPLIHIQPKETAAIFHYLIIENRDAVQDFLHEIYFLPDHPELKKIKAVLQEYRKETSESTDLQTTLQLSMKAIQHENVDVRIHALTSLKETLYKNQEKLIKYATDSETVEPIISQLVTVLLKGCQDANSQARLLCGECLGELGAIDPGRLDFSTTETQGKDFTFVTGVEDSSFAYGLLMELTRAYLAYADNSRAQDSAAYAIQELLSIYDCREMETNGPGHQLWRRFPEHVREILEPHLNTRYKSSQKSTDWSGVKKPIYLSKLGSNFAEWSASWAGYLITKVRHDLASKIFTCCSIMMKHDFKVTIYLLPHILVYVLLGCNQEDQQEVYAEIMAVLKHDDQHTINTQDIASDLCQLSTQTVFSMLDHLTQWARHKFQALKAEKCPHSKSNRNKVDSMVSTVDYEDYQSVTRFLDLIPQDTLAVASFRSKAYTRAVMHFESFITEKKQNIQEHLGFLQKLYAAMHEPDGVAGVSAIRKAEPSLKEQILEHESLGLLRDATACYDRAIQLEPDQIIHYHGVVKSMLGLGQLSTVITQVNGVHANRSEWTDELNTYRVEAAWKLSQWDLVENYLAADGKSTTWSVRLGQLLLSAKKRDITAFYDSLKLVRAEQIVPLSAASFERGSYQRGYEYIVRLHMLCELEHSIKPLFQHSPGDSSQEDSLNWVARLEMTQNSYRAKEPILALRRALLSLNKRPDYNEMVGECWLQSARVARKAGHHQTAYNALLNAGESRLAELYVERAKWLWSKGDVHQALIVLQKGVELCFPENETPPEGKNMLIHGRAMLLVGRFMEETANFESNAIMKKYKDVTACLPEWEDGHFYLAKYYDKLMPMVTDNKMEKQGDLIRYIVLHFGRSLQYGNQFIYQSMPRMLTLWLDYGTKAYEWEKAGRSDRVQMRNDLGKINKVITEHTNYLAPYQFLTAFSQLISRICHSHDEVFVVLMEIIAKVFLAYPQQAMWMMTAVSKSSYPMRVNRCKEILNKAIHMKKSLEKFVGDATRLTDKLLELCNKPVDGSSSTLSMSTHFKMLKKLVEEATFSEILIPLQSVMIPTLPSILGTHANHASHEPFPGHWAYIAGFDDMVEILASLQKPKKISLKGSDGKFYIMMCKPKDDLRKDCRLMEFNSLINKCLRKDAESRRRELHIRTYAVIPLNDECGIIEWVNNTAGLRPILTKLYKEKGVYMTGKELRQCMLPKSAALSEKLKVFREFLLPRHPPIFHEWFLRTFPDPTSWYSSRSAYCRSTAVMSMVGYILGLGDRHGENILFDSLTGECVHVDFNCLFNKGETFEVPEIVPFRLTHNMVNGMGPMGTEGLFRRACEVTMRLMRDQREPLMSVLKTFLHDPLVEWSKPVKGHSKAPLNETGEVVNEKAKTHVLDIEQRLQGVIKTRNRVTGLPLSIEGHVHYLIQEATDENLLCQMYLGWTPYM
Sequence of Phosphatidylinositol 5-phosphate 4-kinase type-2 alpha (Homo sapiens) (P48426 whole entry): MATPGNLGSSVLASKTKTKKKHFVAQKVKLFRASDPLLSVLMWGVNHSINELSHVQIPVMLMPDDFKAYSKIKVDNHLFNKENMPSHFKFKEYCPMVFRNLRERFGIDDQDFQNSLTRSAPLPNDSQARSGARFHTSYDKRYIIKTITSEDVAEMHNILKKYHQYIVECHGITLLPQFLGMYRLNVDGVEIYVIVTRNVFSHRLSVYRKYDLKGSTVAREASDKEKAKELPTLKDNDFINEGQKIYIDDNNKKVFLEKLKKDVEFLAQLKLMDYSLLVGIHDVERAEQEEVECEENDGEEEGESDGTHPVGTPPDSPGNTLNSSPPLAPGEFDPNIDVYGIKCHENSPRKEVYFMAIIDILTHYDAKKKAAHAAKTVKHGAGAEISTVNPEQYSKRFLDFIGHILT
Sequence of Tyrosine-protein kinase Fyn (Homo sapiens) (P06241 2-537 limits assumed): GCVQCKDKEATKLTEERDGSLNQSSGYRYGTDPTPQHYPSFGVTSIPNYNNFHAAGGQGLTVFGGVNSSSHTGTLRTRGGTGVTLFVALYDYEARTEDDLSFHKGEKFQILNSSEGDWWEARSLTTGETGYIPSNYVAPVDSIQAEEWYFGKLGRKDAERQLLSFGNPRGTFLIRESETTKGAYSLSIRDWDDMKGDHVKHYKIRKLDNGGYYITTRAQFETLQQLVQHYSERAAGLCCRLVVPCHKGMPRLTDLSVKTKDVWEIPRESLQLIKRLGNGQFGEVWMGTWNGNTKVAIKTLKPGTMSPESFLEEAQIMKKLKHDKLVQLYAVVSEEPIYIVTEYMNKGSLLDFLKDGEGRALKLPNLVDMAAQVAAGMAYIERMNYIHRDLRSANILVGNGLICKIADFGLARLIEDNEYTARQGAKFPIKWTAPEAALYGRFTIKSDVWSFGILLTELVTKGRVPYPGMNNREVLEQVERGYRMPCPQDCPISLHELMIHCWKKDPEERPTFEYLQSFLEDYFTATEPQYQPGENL

As to `C=CC(=O)Nc1ccccc1Nc1nc(Nc2ccc(N3CCN(C)CC3)cc2)ncc1Cl`, the inhibition (usually the change of the read-out against control, counted positive when it falls) in [1] is -8.1%; in test [2], 50.5%; in test [3], 4.9%; in [4], 70%; in [5], 70%; in test [6], 24.9%. For the same molecule, the inhibition is 16.3% in [7], 2% in test [8], -2.7% in test [9] and 2.9% in test [10]. In the test with MOLM-14, the outcome was Active. The outcome with NALM-6 and in the test with HEL was inactive. Besides, in test [11], the inhibition result was “Active”.
For the molecule `COc1cc(O)c2c(c1)/C=C/C[C@H](O)[C@H](O)C(=O)/C=C\C[C@H](C)OC2=O`, the inhibition in [1] was 2%; in [12], -7.7%; in test [13], 8.5%; in test [2] it was 8.5%; in test [6] it was 26.2%; in test [14], 4.9%. The inhibition in test [7] is 45.5%; in test [8] it was 16.1%; in [9], -1.4%. In addition, the IC50 (commonly the concentration that gives 50% inhibition) with SK-CO-1 worked out at 250 nM; with PANC-1, 2500 nM. The inhibition result in [11] is “Active”.
Consider `C=CC(=O)Nc1ccccc1Oc1nc(Nc2cnn(CCOC)c2)ncc1Cl`, for which the inhibition is 6.7% in test [12]; -0.9% in test [13]; -0.9% in [2]; 8.1% in test [3]; 0.8% in test [4]; 0.8% in test [5]. The figures for the inhibition in test [14], in [7] and in [10] were -0.4%, 14.3% and -6.1%, respectively. Moreover, the outcome in the test with MOLM-14 was Active. Besides, the result in the test on NALM-6 and in the test with HEL was inactive. The IC50 in the test with SK-CO-1 came out at 318 nM; in the test with PANC-1 it was 5610 nM.
